What was measured:
A549 = experiment: Permeability in human A549 cells assessed as relative fluorescence intensity at 10 uM incubated for 8 hrs at 37 degC in presence of serum free medium by spectrofluorometry; assay type: ADME, cell-based; conditions: a549, 8 h
Outline: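 A549 cells exposed to TAMRA-labeled oligonucleotides (in 10 mM Tris–HCl, 1 mM EDTA, pH 8) without transfection reagent; after incubation, PBS wash, lysis and lysate fluorescence read on a spectrofluorometer; n = 4.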

[1] = Stability in 28% NH3 aq, 55 degC incubated for 8 hrs assessed as compound degradation in to PDE dimer d(TpT) by reversed-phase HPLC method; assay type: physicochemical
Outline: (§1)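 Untreated and treated dimers compared by reversed-phase HPLC on a C18 column, eluted with a linear 5–25% acetonitrile gradient over 20 min in 50 mM triethylammonium acetate, pH 7.0.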

[2] = Stability in 28% NH3 aq, incubated for 2 hrs at room temperature assessed as compound degradation by reversed-phase HPLC method; assay type: physicochemical; outline: as §1
[3] = Solubility in water; assay type: physicochemical; conditions: buffer
Serum = experiment: Stability in 10% FBS assessed as compound degradation at 5 nmol incubated for 180 mins by reversed-phase HPLC method; assay type: ADME, cell-free, Bos taurus; conditions: cattle, 3 h
Outline: (§2)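 Dimers incubated with snake venom phosphodiesterase or in 10% fetal bovine serum, then reactions analysed by reversed-phase HPLC; peak areas of intact dimer used to give the fraction of intact dimer over time.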

[4] = Stability assessed as snake venom phosphodiesterase-mediated compound degradation at 5 nmol incubated for 180 mins by reversed-phase HPLC method; assay type: ADME; conditions: serpentes, 3 h; outline: as §2

CCOP(=O)(OC[C@H]1O[C@@H](n2cc(C)c(=O)[nH]c2=O)C[C@@H]1OP(=O)(OCC)OC[C@H]1O[C@@H](n2cc(C)c(=O)[nH]c2=O)C[C@@H]1OP(=O)(OCC)OC[C@H]1O[C@@H](n2cc(C)c(=O)[nH]c2=O)C[C@@H]1OP(=O)(OCC)OC[C@H]1O[C@@H](n2cc(C)c(=O)[nH]c2=O)C[C@@H]1OP(=O)(OCC)OC[C@H]1O[C@@H](n2cc(C)c(=O)[nH]c2=O)C[C@@H]1OP(=O)(OCC)OC[C@H]1O[C@@H](n2cc(C)c(=O)[nH]c2=O)C[C@@H]1OP(=O)(OCC)OC[C@H]1O[C@@H](n2cc(C)c(=O)[nH]c2=O)C[C@@H]1OP(=O)(OCC)OC[C@H]1O[C@@H](n2cc(C)c(=O)[nH]c2=O)C[C@@H]1OP(=O)(OCC)OC[C@H]1O[C@@H](n2cc(C)c(=O)[nH]c2=O)C[C@@H]1OP(=O)(O)OCCC(O)COCCCNC(=O)c1ccc(C(=O)O)c(C2=C3C=CC(=[N+](C)C)C=C3OC3C=C(N(C)C)C=CC23)c1)O[C@H]1C[C@H](n2cc(C)c(=O)[nH]c2=O)O[C@@H]1COP(=O)(O)O (stereo partly drawn)
Flu intensity (A549): 16

COP(=O)(OC[C@H]1O[C@@H](n2cc(C)c(=O)[nH]c2=O)C[C@@H]1O)O[C@H]1C[C@H](n2cc(C)c(=O)[nH]c2=O)O[C@@H]1CO (stereo partly drawn)
Stability [1]: Unstable
Stability [2]: Unstable

Cc1cn([C@H]2C[C@H](OP(=O)(O)OC[C@H]3O[C@@H](n4cc(C)c(=O)[nH]c4=O)C[C@@H]3OP(=O)(O)OC[C@H]3O[C@@H](n4cc(C)c(=O)[nH]c4=O)C[C@@H]3OP(=O)(O)OC[C@H]3O[C@@H](n4cc(C)c(=O)[nH]c4=O)C[C@@H]3OP(=O)(O)OC[C@H]3O[C@@H](n4cc(C)c(=O)[nH]c4=O)C[C@@H]3OP(=O)(O)OC[C@H]3O[C@@H](n4cc(C)c(=O)[nH]c4=O)C[C@@H]3OP(=O)(O)OC[C@H]3O[C@@H](n4cc(C)c(=O)[nH]c4=O)C[C@@H]3OP(=O)(O)OC[C@H]3O[C@@H](n4cc(C)c(=O)[nH]c4=O)C[C@@H]3OP(=O)(O)OC[C@H]3O[C@@H](n4cc(C)c(=O)[nH]c4=O)C[C@@H]3OP(=O)(O)OC[C@H]3O[C@@H](n4cc(C)c(=O)[nH]c4=O)C[C@@H]3OP(=O)(O)OCCC(O)COCCCNC(=O)c3ccc(C(=O)O)c(C4=C5C=CC(=[N+](C)C)C=C5OC5C=C(N(C)C)C=CC45)c3)[C@@H](COP(=O)(O)O)O2)c(=O)[nH]c1=O (stereo partly drawn)
Flu intensity (A549): 1

CCOP(=O)(OC[C@H]1O[C@@H](n2cc(C)c(=O)[nH]c2=O)C[C@@H]1OP(=O)(OCC)OC[C@H]1O[C@@H](n2cc(C)c(=O)[nH]c2=O)C[C@@H]1OP(=O)(OCC)OC[C@H]1O[C@@H](n2cc(C)c(=O)[nH]c2=O)C[C@@H]1OP(=O)(OCC)OC[C@H]1O[C@@H](n2cc(C)c(=O)[nH]c2=O)C[C@@H]1OP(=O)(OCC)OC[C@H]1O[C@@H](n2cc(C)c(=O)[nH]c2=O)C[C@@H]1OP(=O)(OCC)OC[C@H]1O[C@@H](n2cc(C)c(=O)[nH]c2=O)C[C@@H]1OP(=O)(OCC)OC[C@H]1O[C@@H](n2cc(C)c(=O)[nH]c2=O)C[C@@H]1OP(=O)(OCC)OC[C@H]1O[C@@H](n2cc(C)c(=O)[nH]c2=O)C[C@@H]1OP(=O)(OCC)OC[C@H]1O[C@@H](n2cc(C)c(=O)[nH]c2=O)C[C@@H]1OP(=O)(O)OCCC(O)COCCCNC(=O)c1ccc(C(=O)O)c(C2=C3C=CC(=[N+](C)C)C=C3OC3C=C(N(C)C)C=CC23)c1)O[C@H]1C[C@H](n2cc(C)c(=O)[nH]c2=O)O[C@@H]1COP(=O)(O)OCCCCNCCCNCCCCNCCCNCCCCO (stereo partly drawn)
solubility [3]: soluble
Flu intensity (A549): 33.1

Cc1cn([C@H]2C[C@H](OP(=O)(O)OC[C@H]3O[C@@H](n4cc(C)c(=O)[nH]c4=O)C[C@@H]3O)[C@@H](CO)O2)c(=O)[nH]c1=O
Stability (Serum): Unstable
Stability [4]: Unstable

CCOP(=O)(OC[C@H]1O[C@@H](n2cc(C)c(=O)[nH]c2=O)C[C@@H]1O)O[C@H]1C[C@H](n2cc(C)c(=O)[nH]c2=O)O[C@@H]1CO (stereo partly drawn)
Stability (Serum): Stable
Stability [4]: Stable
Stability [1]: Stable
Stability [2]: Stable

Cc1cn([C@H]2C[C@H](OP(=O)(O)OC[C@H]3O[C@@H](n4cc(C)c(=O)[nH]c4=O)C[C@@H]3OP(=O)(O)OC[C@H]3O[C@@H](n4cc(C)c(=O)[nH]c4=O)C[C@@H]3OP(=O)(O)OC[C@H]3O[C@@H](n4cc(C)c(=O)[nH]c4=O)C[C@@H]3OP(=O)(O)OC[C@H]3O[C@@H](n4cc(C)c(=O)[nH]c4=O)C[C@@H]3OP(=O)(O)OC[C@H]3O[C@@H](n4cc(C)c(=O)[nH]c4=O)C[C@@H]3OP(=O)(O)OC[C@H]3O[C@@H](n4cc(C)c(=O)[nH]c4=O)C[C@@H]3OP(=O)(O)OC[C@H]3O[C@@H](n4cc(C)c(=O)[nH]c4=O)C[C@@H]3OP(=O)(O)OC[C@H]3O[C@@H](n4cc(C)c(=O)[nH]c4=O)C[C@@H]3OP(=O)(O)OC[C@H]3O[C@@H](n4cc(C)c(=O)[nH]c4=O)C[C@@H]3OP(=O)(O)OCCC(O)COCCCNC(=O)c3ccc(C(=O)O)c(C4=C5C=CC(=[N+](C)C)C=C5OC5C=C(N(C)C)C=CC45)c3)[C@@H](COP(=O)(O)OCCCCNCCCNCCCCNCCCNCCCCO)O2)c(=O)[nH]c1=O (stereo partly drawn)
Flu intensity (A549): 5.45

— ChEMBL document CHEMBL3608243, “Synthesis of novel cationic spermine-conjugated phosphotriester oligonucleotide for improvement of cell membrane permeability” (Bioorg Med Chem Lett, 2015)
